pIC50: −log10 of the molar value.

The text below walks through data of ChEMBL document CHEMBL2429837, “Identification of cryptotanshinone as an inhibitor of oncogenic protein tyrosine phosphatase SHP2 (PTPN11)” (J Med Chem, 2013).

Assay [1] addresses T1, Tyrosine-protein phosphatase non-receptor type 11 (Homo sapiens, UniProt Q06124).
T1 sequence (Q06124 whole entry): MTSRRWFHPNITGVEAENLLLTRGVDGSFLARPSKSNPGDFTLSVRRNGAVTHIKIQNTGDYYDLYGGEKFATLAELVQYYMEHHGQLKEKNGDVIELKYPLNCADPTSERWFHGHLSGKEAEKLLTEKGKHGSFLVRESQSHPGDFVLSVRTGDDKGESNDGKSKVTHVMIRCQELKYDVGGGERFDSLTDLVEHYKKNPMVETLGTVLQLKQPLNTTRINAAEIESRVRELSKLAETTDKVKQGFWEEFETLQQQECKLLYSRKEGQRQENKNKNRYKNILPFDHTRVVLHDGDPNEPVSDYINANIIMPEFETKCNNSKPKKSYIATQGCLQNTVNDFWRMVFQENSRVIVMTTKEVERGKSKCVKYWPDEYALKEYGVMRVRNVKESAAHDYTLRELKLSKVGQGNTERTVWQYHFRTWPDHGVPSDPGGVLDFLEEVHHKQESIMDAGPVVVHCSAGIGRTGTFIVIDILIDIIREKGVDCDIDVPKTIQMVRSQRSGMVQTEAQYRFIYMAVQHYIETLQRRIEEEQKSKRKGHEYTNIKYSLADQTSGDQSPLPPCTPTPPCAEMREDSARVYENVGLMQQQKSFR
The assay is described as follows: Inhibition of GST-tagged SHP2 PTP domain (unknown origin) using phospho-EGFR Asp-Ala-Asp-Glu-Tyr[PO3H2]-Leu-Ile-Pro-Gln-Gln-Gly as substrate preincubated for 30 mins before substrate addition measured after 30 mins by phosphatase activity assay. In outline: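 GST-SHP2 PTP domain fusion, purified in-house, 0.5 µg per reaction. Buffer 25 mM Tris-HCl pH 7.4, 50 mM NaCl, 5 mM DTT, 2.5 mM EDTA. Inhibitor pre-incubation at room temperature; substrate 0.2 mM final; reaction at 30°C. Free phosphate by Malachite Green, OD620 read after 10 min. IC50 from 6 (or 5) concentrations, three independent experiments.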

The target of assay [2] is Tyrosine-protein phosphatase non-receptor type 6 (Homo sapiens, UniProt P29350). The assay is described as follows: Inhibition of GST-tagged SHP1 PTP domain (unknown origin) using phospho-EGFR Asp-Ala-Asp-Glu-Tyr[PO3H2]-Leu-Ile-Pro-Gln-Gln-Gly as substrate preincubated for 30 mins before substrate addition measured after 30 mins by phosphatase activity assay. In outline:
(§1)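 In-house SHP1 or purchased GST-CD45 cytoplasmic domain, GST-LAR, GST-TC-PTP preincubated with compound (6 concentrations) in 25 mM Tris-HCl pH 7.4, 50 mM NaCl, 5 mM DTT, 2.5 mM EDTA, room temperature 30 min. Phospho-EGFR pTyr1018 peptide added to 0.2 mM final, 30°C 30 min; released phosphate by Malachite Green, OD620. Three independent experiments.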

Assay [3] concerns the target T2, Tyrosine-protein phosphatase non-receptor type 2 (Homo sapiens, UniProt P17706).
T2 sequence (P17706 whole entry): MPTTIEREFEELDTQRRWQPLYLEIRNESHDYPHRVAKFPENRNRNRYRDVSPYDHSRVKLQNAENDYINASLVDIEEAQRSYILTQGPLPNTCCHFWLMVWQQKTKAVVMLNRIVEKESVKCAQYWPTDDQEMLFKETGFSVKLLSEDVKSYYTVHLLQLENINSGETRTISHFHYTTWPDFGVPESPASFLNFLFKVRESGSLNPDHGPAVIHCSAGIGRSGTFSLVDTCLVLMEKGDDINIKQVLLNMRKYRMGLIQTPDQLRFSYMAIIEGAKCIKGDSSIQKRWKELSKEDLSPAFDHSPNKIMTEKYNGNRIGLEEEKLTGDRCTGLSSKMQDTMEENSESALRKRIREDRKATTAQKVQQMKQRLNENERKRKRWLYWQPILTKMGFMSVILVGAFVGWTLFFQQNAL
The assay is described as follows: Inhibition of GST-tagged TC-PTP (unknown origin) using phospho-EGFR Asp-Ala-Asp-Glu-Tyr[PO3H2]-Leu-Ile-Pro-Gln-Gln-Gly as substrate preincubated for 30 mins before substrate addition measured after 30 mins by phosphatase activity assay. In outline: as §1

A short description of assay [4]: Growth inhibition of IL3-stimulated mouse BA/F3 cells after 48 hrs by CellTiter 96 assay. It counts as functional, cell-based. To be noted: BaF3, 48 h. The gist of the method: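 Ba/F3 cells seeded 5 × 10^3 per well in RPMI-1640 with 10% FBS and mouse IL-3 (1.0 ng/mL), grown overnight, then exposed to compound or matching DMSO for 48 h. Viable cells counted by tetrazolium-based one-solution proliferation reagent. Triplicates per experiment, three experiments; mean±S.E.M.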

Assay [5] concerns the target T3, Receptor-type tyrosine-protein phosphatase C (Homo sapiens, UniProt P08575).
T3 sequence (P08575 whole entry): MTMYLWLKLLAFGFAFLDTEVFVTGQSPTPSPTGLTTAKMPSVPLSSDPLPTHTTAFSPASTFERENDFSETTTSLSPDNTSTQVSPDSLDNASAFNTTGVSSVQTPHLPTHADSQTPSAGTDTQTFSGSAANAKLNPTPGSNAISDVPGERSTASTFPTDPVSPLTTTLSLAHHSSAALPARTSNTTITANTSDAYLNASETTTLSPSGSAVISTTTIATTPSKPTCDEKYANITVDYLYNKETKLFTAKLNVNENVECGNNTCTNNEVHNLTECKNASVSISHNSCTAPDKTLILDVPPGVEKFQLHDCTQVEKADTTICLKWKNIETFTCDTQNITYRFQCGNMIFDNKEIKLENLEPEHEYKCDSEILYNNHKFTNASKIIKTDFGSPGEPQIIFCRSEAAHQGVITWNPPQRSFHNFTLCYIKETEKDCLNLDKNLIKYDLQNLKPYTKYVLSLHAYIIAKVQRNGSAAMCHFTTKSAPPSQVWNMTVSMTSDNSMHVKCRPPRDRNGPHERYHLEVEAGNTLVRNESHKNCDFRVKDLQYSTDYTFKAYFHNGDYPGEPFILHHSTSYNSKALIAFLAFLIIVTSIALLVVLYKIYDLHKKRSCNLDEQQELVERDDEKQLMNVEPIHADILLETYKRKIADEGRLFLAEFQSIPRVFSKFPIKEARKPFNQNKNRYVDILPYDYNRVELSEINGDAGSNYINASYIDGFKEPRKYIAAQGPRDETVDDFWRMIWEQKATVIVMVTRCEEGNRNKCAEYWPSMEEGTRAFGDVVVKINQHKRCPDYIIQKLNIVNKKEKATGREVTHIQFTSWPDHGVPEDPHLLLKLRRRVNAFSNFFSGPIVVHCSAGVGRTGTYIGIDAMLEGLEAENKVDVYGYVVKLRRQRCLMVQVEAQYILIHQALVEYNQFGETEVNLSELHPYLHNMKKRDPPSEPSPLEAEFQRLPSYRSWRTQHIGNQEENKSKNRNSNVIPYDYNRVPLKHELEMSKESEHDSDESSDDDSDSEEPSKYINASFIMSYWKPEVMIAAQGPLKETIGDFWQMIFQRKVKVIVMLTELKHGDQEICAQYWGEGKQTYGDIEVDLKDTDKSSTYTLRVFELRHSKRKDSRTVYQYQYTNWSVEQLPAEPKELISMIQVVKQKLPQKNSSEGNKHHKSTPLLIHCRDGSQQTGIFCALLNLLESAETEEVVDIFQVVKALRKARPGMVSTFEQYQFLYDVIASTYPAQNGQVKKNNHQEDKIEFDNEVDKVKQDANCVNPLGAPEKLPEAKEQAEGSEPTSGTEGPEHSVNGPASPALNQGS
The assay is described as follows: Inhibition of GST-tagged CD45 (unknown origin) using phospho-EGFR Asp-Ala-Asp-Glu-Tyr[PO3H2]-Leu-Ile-Pro-Gln-Gln-Gly as substrate preincubated for 30 mins before substrate addition measured after 30 mins by phosphatase activity assay. In outline: as §1

The target in assay [6] is T4, Tyrosine-protein phosphatase non-receptor type 1 (Homo sapiens, UniProt P18031).
T4 sequence (P18031 whole entry): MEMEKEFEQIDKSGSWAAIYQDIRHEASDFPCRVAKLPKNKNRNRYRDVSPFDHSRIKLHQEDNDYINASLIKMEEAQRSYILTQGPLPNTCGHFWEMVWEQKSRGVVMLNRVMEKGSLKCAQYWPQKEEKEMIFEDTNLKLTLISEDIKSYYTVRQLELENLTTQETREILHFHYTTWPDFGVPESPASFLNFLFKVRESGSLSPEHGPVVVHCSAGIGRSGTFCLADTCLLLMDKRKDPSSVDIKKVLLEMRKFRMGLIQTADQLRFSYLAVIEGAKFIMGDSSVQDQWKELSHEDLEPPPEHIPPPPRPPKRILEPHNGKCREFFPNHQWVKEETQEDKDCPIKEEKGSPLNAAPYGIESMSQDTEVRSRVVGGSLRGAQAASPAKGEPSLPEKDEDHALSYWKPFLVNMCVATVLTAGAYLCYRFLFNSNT
The experiment in a line: Inhibition of GST-tagged PTP1B (unknown origin) using phospho-EGFR Asp-Ala-Asp-Glu-Tyr[PO3H2]-Leu-Ile-Pro-Gln-Gln-Gly as substrate preincubated for 30 mins before substrate addition measured after 30 mins by phosphatase activity assay. In outline: (§2)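 GST-fusion phosphatase, purified in-house or commercial (MEG2 purchased). Enzyme and compound preincubated 30 min at room temperature in 25 mM Tris-HCl pH 7.4, 50 mM NaCl, 5 mM DTT, 2.5 mM EDTA. EGFR pTyr1018 peptide then added to 0.2 mM final and incubated 30 min at 30°C. Released phosphate read with Malachite Green at OD620 after 10 min. IC50 from 6 concentrations, three independent experiments.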

Assay [7] addresses Tyrosine-protein phosphatase non-receptor type 11 (Homo sapiens, UniProt Q06124, E76K). The experiment in a line: Inhibition of GST-tagged full-length SHP2 E76K mutant (unknown origin) using phospho-EGFR Asp-Ala-Asp-Glu-Tyr[PO3H2]-Leu-Ile-Pro-Gln-Gln-Gly as substrate preincubated for 30 mins before substrate addition measured after 30 mins by phosphatase activity assay.
Assay [8] addresses T1, Tyrosine-protein phosphatase non-receptor type 11. The assay is described as follows: Inhibition of wild type GST-tagged full-length SHP2 (unknown origin) using phospho-EGFR Asp-Ala-Asp-Glu-Tyr[PO3H2]-Leu-Ile-Pro-Gln-Gln-Gly as substrate preincubated for 30 mins before substrate addition measured after 30 mins by phosphatase activity assay. The gist of the method:
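Wild-type full-length SHP2 was purified recombinant and run like the in-house GST-SHP2 assay. It was preincubated with compound 30 min at room temperature in Tris-HCl pH 7.4 buffer with NaCl, DTT and EDTA. Phospho-EGFR peptide was then added to 0.2 mM and incubated 30 min at 30°C, with Malachite Green read-out at OD620. Triplicates from one of three repeat experiments.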

The target in assay [9] is Receptor-type tyrosine-protein phosphatase F (Homo sapiens, UniProt P10586). The experiment in a line: Inhibition of GST-tagged LAR (unknown origin) using phospho-EGFR Asp-Ala-Asp-Glu-Tyr[PO3H2]-Leu-Ile-Pro-Gln-Gln-Gly as substrate preincubated for 30 mins before substrate addition measured after 30 mins by phosphatase activity assay. The gist of the method: as §1
Assay [10] concerns the target T5, Tyrosine-protein phosphatase non-receptor type 9 (Homo sapiens, UniProt P43378).
T5 sequence (P43378 whole entry): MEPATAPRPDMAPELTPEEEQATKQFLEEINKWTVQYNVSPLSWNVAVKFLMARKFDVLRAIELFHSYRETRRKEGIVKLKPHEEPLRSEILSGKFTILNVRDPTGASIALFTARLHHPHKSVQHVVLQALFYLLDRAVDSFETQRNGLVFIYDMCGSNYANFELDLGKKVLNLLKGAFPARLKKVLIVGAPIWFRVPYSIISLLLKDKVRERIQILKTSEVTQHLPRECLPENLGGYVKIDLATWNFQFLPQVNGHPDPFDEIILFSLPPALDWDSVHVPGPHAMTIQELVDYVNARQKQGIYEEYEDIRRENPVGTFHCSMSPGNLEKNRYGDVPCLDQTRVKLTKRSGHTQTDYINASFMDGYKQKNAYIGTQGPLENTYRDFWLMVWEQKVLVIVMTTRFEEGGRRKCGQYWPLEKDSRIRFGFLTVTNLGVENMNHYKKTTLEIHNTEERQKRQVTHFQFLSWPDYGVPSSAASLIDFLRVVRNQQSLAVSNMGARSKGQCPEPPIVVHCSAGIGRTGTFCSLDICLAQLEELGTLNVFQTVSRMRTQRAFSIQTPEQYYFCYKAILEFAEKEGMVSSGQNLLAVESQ
The experiment in a line: Inhibition of GST-tagged MEG2 (unknown origin) using phospho-EGFR Asp-Ala-Asp-Glu-Tyr[PO3H2]-Leu-Ile-Pro-Gln-Gln-Gly as substrate preincubated for 30 mins before substrate addition measured after 30 mins by phosphatase activity assay. In outline:
as §2

Chain of Tyrosine-protein phosphatase non-receptor type 6 (P29350 whole entry, the tested form may be a part): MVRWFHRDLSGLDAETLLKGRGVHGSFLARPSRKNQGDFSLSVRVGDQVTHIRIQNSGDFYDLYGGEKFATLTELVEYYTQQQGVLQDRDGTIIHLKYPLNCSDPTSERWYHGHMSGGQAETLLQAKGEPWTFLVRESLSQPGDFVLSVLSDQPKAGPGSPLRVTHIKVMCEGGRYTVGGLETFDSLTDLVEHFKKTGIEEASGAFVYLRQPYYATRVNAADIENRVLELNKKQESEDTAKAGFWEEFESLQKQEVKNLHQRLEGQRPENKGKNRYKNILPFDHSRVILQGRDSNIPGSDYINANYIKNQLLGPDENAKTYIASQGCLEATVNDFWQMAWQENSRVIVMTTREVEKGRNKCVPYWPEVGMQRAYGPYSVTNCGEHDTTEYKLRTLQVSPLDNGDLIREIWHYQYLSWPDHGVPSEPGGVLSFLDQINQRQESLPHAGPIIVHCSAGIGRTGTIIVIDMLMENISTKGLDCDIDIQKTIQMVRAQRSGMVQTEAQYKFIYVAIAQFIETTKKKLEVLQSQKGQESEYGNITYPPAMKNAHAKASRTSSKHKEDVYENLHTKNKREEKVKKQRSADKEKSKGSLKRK
Chain of Receptor-type tyrosine-protein phosphatase F (P10586 whole entry): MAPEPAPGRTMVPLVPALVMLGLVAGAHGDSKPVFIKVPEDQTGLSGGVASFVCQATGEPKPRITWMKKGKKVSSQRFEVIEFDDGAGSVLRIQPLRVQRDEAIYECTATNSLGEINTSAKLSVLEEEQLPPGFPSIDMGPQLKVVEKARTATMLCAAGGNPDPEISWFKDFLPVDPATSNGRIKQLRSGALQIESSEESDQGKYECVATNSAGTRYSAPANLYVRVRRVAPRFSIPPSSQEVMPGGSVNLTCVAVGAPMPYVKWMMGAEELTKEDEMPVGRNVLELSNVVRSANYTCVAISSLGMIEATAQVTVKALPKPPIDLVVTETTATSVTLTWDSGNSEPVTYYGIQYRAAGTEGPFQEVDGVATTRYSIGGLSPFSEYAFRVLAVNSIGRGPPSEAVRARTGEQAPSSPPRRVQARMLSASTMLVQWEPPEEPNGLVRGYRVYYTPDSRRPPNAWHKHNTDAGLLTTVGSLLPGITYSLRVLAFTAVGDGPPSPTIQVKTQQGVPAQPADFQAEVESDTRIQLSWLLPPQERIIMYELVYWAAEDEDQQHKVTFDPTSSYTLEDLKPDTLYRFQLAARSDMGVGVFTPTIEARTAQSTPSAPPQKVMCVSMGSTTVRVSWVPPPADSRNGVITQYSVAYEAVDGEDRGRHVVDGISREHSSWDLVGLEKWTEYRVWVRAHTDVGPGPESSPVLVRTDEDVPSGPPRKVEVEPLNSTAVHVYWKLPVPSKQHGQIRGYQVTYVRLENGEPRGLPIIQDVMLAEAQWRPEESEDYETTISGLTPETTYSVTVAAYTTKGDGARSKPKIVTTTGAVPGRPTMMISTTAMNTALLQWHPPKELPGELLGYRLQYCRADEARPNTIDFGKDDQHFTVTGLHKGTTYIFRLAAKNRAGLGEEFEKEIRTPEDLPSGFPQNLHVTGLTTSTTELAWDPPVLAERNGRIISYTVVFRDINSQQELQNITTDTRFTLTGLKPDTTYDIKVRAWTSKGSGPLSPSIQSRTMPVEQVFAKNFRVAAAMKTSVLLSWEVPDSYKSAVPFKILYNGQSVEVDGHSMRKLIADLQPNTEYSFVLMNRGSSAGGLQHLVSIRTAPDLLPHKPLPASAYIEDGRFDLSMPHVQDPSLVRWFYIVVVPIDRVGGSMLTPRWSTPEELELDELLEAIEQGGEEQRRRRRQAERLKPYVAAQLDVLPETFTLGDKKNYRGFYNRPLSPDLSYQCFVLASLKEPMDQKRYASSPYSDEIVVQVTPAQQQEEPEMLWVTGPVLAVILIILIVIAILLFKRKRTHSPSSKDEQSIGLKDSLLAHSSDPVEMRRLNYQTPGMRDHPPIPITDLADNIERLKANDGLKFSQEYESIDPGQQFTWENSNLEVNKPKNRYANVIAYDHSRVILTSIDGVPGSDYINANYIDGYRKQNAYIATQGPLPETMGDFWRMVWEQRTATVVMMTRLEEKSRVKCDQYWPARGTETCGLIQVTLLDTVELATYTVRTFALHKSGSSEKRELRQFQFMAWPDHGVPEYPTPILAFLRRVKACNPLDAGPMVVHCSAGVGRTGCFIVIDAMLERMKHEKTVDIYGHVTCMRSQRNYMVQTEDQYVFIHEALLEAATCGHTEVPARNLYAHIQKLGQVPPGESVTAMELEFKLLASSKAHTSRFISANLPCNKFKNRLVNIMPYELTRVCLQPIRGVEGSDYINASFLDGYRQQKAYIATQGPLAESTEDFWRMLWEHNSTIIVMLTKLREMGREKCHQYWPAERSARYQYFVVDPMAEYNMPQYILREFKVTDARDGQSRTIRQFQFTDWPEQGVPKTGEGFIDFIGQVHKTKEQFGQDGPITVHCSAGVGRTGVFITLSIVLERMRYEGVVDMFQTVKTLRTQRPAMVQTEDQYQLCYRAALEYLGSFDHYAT
Chain of Tyrosine-protein phosphatase non-receptor type 11 (Homo sapiens, UniProt Q06124, E76K) (Q06124 as listed by the source E76K): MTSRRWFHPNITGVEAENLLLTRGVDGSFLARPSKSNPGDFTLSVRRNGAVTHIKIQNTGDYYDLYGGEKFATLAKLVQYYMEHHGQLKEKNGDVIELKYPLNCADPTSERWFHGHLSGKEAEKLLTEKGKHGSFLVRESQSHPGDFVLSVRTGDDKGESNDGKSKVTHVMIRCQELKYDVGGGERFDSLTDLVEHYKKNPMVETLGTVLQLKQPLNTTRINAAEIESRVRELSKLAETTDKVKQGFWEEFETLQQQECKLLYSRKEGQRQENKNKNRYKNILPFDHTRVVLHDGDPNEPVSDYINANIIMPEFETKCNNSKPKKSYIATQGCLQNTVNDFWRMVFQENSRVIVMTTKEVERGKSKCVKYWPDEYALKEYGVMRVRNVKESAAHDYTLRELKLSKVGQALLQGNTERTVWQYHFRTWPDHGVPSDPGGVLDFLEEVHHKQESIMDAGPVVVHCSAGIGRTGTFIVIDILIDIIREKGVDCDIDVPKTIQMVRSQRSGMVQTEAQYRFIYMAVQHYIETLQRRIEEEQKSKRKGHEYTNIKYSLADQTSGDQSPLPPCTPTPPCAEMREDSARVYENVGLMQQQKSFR

Broadly, the pIC50 is −log10 of the IC50, conventionally taken in molar units. Take `Cc1coc2c1C(=O)C(=O)c1c-2ccc2c(C)cccc12` [TANSHINONE I]: the pIC50 in assay [1] was 5.59; in assay [2], 5.71.

On to `C[C@H]1COC2=C1C(=O)C(=O)c1c2ccc2c1CCCC2(C)C` [CRYPTOTANSHINONE], for which the pIC50 in assay [3] is 4.25; in assay [4], 4.76; in assay [5], 4.38; in assay [6], 4.47; in assay [1], 4.65; in assay [7] it was 4.62. For the same molecule, the pIC50 in [8] was 4.35; in [9] it was 4.43; in assay [10] it was 4.23; in assay [2], 4.40.

With `Cc1coc2c1C(=O)C(=O)c1c-2ccc2c1CCCC2(C)C` [TANSHINONE IIA], the negative logarithm of the IC50 (pIC50) is 5.59 in assay [1] and 5.67 in assay [2].

In the case of `Cc1cccc2c3c(ccc12)C1=C(C(=O)C3=O)[C@@H](C)CO1` [DIHYDROTANSHINONE I], the pIC50 in assay [1] was 5.40; in [2], 5.44.
